Screening data from PubChem BioAssay.
A selection: hits, their analogues and other compounds. The true share with any hit is near 4.2%.
Autophagy HCS = alters autophagy in cells. MEF GFP-LC3 puncta imaging; test concentration mostly 10 µM. calls only at 10 µM (by protocol). 190,000 tested, 0.98% active;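 active = percentage of spot-positive cells more than 3 SD above its plate mean, without a fluorescence outlier flag or 80% toxicity; inconclusive = no clear call, values can overlap the other calls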;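 note: spot-positive cell cutoff set from DMSO-treated cells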
Rad51 HR inh = blocks human Rad51 in homologous recombination. Q06609. hRad51 DNA strand exchange, fluorescence dequenching. inhibition, % at 10 µM. 200,000 tested, 0.085% active;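 active = inhibition above 40% at the single screening dose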;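 note: 0% = DMSO control wells and 100% = blanks with heterologous ssDNA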
Target sequence (Q06609 whole entry, looked up): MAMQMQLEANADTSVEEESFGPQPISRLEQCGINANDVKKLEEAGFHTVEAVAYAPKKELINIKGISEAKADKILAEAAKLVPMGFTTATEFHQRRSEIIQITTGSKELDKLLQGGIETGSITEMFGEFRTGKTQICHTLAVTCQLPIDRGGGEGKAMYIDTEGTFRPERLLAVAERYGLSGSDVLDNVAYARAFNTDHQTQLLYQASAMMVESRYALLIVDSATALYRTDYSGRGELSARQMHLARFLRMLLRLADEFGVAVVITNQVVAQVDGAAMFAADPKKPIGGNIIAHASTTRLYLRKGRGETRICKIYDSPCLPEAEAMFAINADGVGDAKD
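Test system: preformed human Rad51 ssDNA filaments; also added: Donor/quencher-labelled 47-bp dsDNA substrate; doses: 10 µM final, single point; times: 37 °C 15-min filament assembly, 30-min compound preincubation, 15-min exchange; detection: FRET fluorescence dequenching, excitation 485 nm, emission 520 nm; read-out basis: Fluorescence-based percent inhibition, control- and blank-normalised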
SKKanGAS inh = SKKanGAS growth inhibition | S. pyogenes SKKanGAS, kanamycin growth, BacTiter-Glo, 6 h | inhibition, % at 7.5 µM | 300,000 tested, 1.3% active | AID 1662;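 active = mean replicate score, as percent of positive control median, at least 50; inconclusive = mean below 50 but one replicate at or above 50; inactive = mean and every replicate below 50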;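 note: strain carries kanamycin resistance gene driven by streptokinase promoter and grows in 40 µg/ml kanamycin; loss of luminescence reflects streptokinase promoter inhibition or plain growth inhibition; 0% = median of DMSO wells and 100% = positive control at its reference dose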
Ins promoter up = MIN6 insulin promoter up-regulation. z-score at 5 µM. MIN6 insulin promoter-GFP reporter, high-content imaging; active compounds read high. 190,000 tested, 0.3% active. AID 1625;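 active = z-score above 3 at 5 µM with at least 500 cells counted in the well; inconclusive = wells under 500 cells, flagged as cytotoxic or low count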
Cl transport mod = KCC2 (human) Cl- transport modulation. KCC2 cells, thallium flux FluoZin-2 fluorescence. B-score of Tl+ flux slope (higher = more flux/activation; lower = inhibition) at 10 µM. 190,000 tested, 2.2% active;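 active = thallium flux slope and its plate-corrected score both differing from the plate sample mean at a set confidence after two filtering rounds, in either direction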;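 note: slope of fluorescence scaled to starting intensity during 10 to 20 s after thallium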
WT yeast gro inh = growth inhibition of WT yeast, mitochondrial fusion screen; AID 1362; 190,000 tested, 2.1% active; inhibition, % at 10 µM; mitochondrial fusion phenotypic screen, WT strain; in the data active = inhibition above about 58%; tested in S. cerevisiae
Numbers without * were called inactive; i = inactive; ? = inconclusive; / = not tested or not shown; + = active, no number.

SMILES	Autophagy HCS	Rad51 HR inh	SKKanGAS inh	Ins promoter up	Cl transport mod	WT yeast gro inh
Cc1cccc(-c2nnn(Cc3nnc(NC(=O)c4ccccc4)s3)n2)c1	i	88*	-15	0.62	/	2
CCCCN(CCCC)C(=S)N/N=C/c1c(C)[nH]n(-c2ccccc2)c1=O	i	-13	88*	-1.1	23*	42
Cc1cc(C)c2nc(SCC(=O)NCCC3=CCCCC3)cc(C)c2c1	i	-4	0	0	12*	4
COCCCNC(=O)/C(C#N)=C1\N=C(NC(=O)c2cccs2)c2ccccc21	/	-14	-6	0.11	-0.69	/
COc1cc(OC)cc(C(=O)Nc2ccc(N3CCN(C(=O)c4cccs4)CC3)cc2)c1	/	/	9	/	/	/
O=C(Nc1cccc(Cl)c1)c1csc(-c2ccccc2)n1	i	/	13	-0.99	/	61*
CC(C)C(=O)NC(c1cccs1)c1cc([N+](=O)[O-])c2cccnc2c1O (centres undefined)	i	-7	77*	0.16	-0.33	10
Cc1ccc(C(=O)C2=C(O)C(=O)N(Cc3ccco3)C2c2cccc(Br)c2)o1 (centres undefined)	/	/	52*	/	/	/
CC(=O)c1cccc(NC(=O)C2CC(=O)N(CCc3ccccc3)C2)c1 (centres undefined)	i	-3	5	0.99	-0.44	0
Cc1cnc(NC(=O)c2cc3c(C)nn(-c4ccccc4)c3s2)s1	i	/	107*	-0.03	-0.069	9
COc1ccc(-n2nnnc2-c2cccc(OC)c2)cc1	+	-2	0	0.04	-1.3	-7
C/C(=N\NC(=O)c1ccccc1N)c1ccc(NC(=O)Cc2ccccc2)cc1	/	/	67*	/	/	/
CCN(CC)S(=O)(=O)c1ccc(C(=O)NC(=S)N(CCO)Cc2ccccc2)cc1	/	/	6	/	/	/
Cc1ccc(NC(=S)NNc2ncc(C(F)(F)F)cc2Cl)c(C)c1	i	1	-1	-0.45	4.3*	5
O=C1/C(=N\S(=O)(=O)c2cccs2)C([n+]2cccc(Cc3ccccc3)c2)=C([O-])c2ccccc21	/	-467	106*	6.8*	-0.58	/
CC(C)Oc1ccc(/C=N/NC(=O)C(CSCc2ccccc2)NC(=O)c2ccc([N+](=O)[O-])cc2)cc1 (centres undefined)	+	-1	18	/	0.93	-2
COc1cccc(OC)c1OCCN(C)C	i	-4	-8	4*	/	-4
C#CC1CCCCC1NC(=O)Nc1cnccc1C(F)(F)F (centres undefined)	/	11	0	-0.07	0.69	/
COc1ccc(OC)c(S(=O)(=O)Nc2cccc3ccc(O)cc23)c1	/	/	8	/	/	/
COc1ccc(NC(=O)c2ccccc2C)c(OC)c1	i	-3	0	0.56	0.97	-2
Cc1ccc(C(=O)NNC(=S)NC(=O)c2ccc(Cl)cc2)cc1	i	/	100*	/	/	26
Cc1cccc(/C=C2\Sc3ccc(C(=O)N4CCC(C(N)=O)CC4)cc3N(C)C2=O)c1	/	/	-3	/	/	/
O=C(N/N=C/c1cc([N+](=O)[O-])ccc1O)c1cc(-c2ccccc2)nc2ccccc12	i	-11	90*	-0.47	-1.7	5
O=C(NCc1ccncc1)c1cccc(F)c1	i	0	-11	-0.71	0.51	-10
O=C(c1cccc(S(=O)(=O)N2CCc3ccccc32)c1)N1CCCC(C(F)(F)F)C1 (centres undefined)	/	/	-7	/	/	/
SMILES	Autophagy HCS	Rad51 HR inh	SKKanGAS inh	Ins promoter up	Cl transport mod	WT yeast gro inh
CC1CCN(c2ncnc3c2cnn3-c2ccccc2)CC1	i	-2	-8	0.88	/	0
CNS(=O)(=O)c1ccc(NS(=O)(=O)c2ccccc2F)cc1	i	3	-5	0.31	0.018	-3
O=C(NC(=S)Nc1cc([N+](=O)[O-])ccc1Cl)c1ccccc1	i	0	11	/	11*	15
CCOC(=O)Cc1csc(NC(=O)c2c(O)c3c(n(CC(C)C)c2=O)CCCC3)n1	/	13	44	-0.15	-0.48	/
COc1ccc2[nH]c(CN3CCC(CO)(CCOc4ccccc4)CC3)c(C)c2c1	+	-2	2	/	0.18	19
COc1ccc2nc(NC(=O)CN(C)S(=O)(=O)c3cccs3)sc2c1	i	-4	7	0.57	-0.76	7
Cc1nc(C)n(C(Oc2ccc(Cl)cc2Cl)C(=O)C(C)(C)C)n1 (centres undefined)	/	/	-1	/	/	/
CSc1ccccc1NC(=O)C1CC(c2ccccc2Cl)=NO1 (centres undefined)	/	/	7	/	/	/
CC(C)C(c1nnnn1C1CCCC1)N1CCOCC1 (centres undefined)	i	1	-1	3*	1.2	-1
COc1ccc(C2=NOC(CNC(N)=S)C2)cc1 (centres undefined)	i	-27	51*	-0.1	1.1	16
CCCC(=O)NC(c1cccs1)c1cc(Cl)c2cccnc2c1O (centres undefined)	i	/	/	-2.1	/	0
Cc1nn2c(NCc3ccccn3)cc(C(C)(C)C)nc2c1-c1ccccc1	/	14	97*	-1.4	-0.52	/
CCCCCn1c(N2CCN(Cc3ccccc3)CC2)nc2c1c(=O)[nH]c(=O)n2C	i	-2	3	-0.18	-1.6	10
COc1cccc(/C=N/Nc2nc3ccccc3[nH]2)c1O	/	19	79*	-2.3	0.024	/
NC(=NCCc1c[nH]c2ccccc12)NC(=O)c1ccc(F)cc1	/	-8	-3	-0.61	0.01	/
O=C(C1=C(O)/C(=C/c2ccc(O)cc2)CCC1)C(F)(F)F	i	5	/	/	-1.3	67*
Cc1cc(=S)[nH]c2c(C)cccc12	i	2	8	0.51	31*	16
Cc1ccc(COn2c(-c3ccc(Cl)cc3Cl)nc3ncccc32)cc1	i	0	-1	-0.38	-1.3	71*
O=S(=O)(NC1CCN(Cc2ccccc2)CC1)c1ccc2ccccc2c1	i	8	-5	-0.22	0.042	40
CCCCCc1ccc(OCCCC[n+]2ccc(C)cc2)c(CCCCC)c1	i	-4	-15	?	1.2	98*
COc1ccc(C2=NC(=O)/C(=C\c3cc(OC)c(OC)c(OC)c3)O2)cc1	i	-72	/	3*	-0.4	-3
COc1ccc(/C=C/C(=O)C23CC4CC(CC(C4)C2)C3)cc1CN1CCOCC1	i	10	3	0.68	0.63	24
Nc1nc(Nc2ccccc2Cl)cc(=O)[nH]1	/	-10	4	-0.52	-0.13	/
NS(=O)(=O)c1ccc(NC(CNS(=O)(=O)c2ccccc2)c2ccccc2)cc1 (centres undefined)	i	-20	-6	-0.11	2.5	1
Cc1nc2c(C(=O)Nc3ccc(N4CCCC(O)C4)cc3)snc2c(=O)[nH]1 (centres undefined)	/	/	59*	-0.83	0.56	/
CCCCNS(=O)(=O)c1ccc2nc(-c3cccs3)cc(C(=O)NCC(OC)OC)c2c1	i	/	3	-0.03	-0.77	9
CN(C1=C(N2CCCCC2)C(=O)c2ccccc2C1=O)c1ccccc1	i	7	18	-0.35	-0.51	76*
